Measured values as given in ChEMBL document CHEMBL1129453, “3-amino-3,4-dihydro-2H-1-benzopyran derivatives as 5-HT1A receptor ligands and potential anxiolytic agents. 2. Synthesis and quantitative structure-activity relationship studies of spiro[pyrrolidine- and piperidine-2,3'(2'H)-benzopyrans]” (J Med Chem, 1996).

Legend:
[1] = target: T1, 5-hydroxytryptamine receptor 1B (Rattus norvegicus, UniProt P28564); experiment: Binding affinity to 5-HT1B receptors using rat cortex+striatum + globus pallidus,[3H]-5-OH-tryptamine, and serotonin for NSB
Summary of the method: (§1)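 Membranes from rat cortex plus striatum plus globus pallidus; [3H]-5-OH-tryptamine as radioligand at roughly its KD; serotonin defines nonspecific binding. Competition binding; IC50 taken as concentration inhibiting 50% of specific binding.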

[2] = Binding affinity to 5-hydroxytryptamine 2 receptor using calf frontal cortex, [3H]- ketanserin, and spiperone for NSB; parameters: species or system Bos taurus
Summary of the method: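 Calf frontal cortex; [3H]ketanserin near its KD; nonspecific binding with spiperone. Competition binding; IC50 = concentration inhibiting 50% of specific binding.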

[3] = target: T2, Serotonin 3 receptor (5HT3) (Mus musculus, UniProt Q9JHJ5+P23979); experiment: Displacement of [3H]-BRC 36694 from 5-hydroxytryptamine 3 receptor in NG108-15 cells; format: cell-based
T2 sequence (Q9JHJ5 whole entry): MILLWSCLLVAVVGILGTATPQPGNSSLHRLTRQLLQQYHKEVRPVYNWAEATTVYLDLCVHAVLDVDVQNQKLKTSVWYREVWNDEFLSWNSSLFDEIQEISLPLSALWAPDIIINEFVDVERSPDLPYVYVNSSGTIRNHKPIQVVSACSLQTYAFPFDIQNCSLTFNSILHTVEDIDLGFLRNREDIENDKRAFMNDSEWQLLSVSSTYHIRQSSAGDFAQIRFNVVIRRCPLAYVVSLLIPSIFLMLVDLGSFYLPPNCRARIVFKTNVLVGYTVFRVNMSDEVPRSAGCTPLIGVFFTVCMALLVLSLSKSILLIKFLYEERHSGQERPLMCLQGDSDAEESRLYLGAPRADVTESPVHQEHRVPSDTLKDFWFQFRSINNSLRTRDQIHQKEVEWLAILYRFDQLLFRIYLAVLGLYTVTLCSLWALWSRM
T2 sequence (P23979 whole entry): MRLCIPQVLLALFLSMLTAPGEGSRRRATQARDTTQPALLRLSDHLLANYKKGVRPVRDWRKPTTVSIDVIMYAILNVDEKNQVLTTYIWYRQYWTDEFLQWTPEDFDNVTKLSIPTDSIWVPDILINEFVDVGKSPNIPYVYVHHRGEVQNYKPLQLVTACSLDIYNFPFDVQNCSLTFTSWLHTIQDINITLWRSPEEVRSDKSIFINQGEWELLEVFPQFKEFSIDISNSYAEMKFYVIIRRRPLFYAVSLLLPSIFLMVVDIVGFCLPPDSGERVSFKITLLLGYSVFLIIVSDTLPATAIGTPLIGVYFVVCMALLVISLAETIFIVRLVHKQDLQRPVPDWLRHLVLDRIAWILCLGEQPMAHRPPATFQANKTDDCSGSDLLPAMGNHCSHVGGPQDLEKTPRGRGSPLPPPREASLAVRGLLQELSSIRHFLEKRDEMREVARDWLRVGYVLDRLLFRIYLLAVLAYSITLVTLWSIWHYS
Summary of the method: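 NG108-15 cells; [3H]-BRC 36694 at approximately its KD; ICS 205930 for nonspecific binding. Competition binding expressed as IC50 against specific binding.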

[4] = target: T3, 5-hydroxytryptamine receptor 1A (Rattus norvegicus, UniProt P19327); experiment: Binding affinity to 5-hydroxytryptamine 1A receptor in rat hippocampus membranes,3H-8-OH-DPAT and buspirone for nonspecific binding (NSB); format: cell membranes
T3 sequence (P19327 whole entry): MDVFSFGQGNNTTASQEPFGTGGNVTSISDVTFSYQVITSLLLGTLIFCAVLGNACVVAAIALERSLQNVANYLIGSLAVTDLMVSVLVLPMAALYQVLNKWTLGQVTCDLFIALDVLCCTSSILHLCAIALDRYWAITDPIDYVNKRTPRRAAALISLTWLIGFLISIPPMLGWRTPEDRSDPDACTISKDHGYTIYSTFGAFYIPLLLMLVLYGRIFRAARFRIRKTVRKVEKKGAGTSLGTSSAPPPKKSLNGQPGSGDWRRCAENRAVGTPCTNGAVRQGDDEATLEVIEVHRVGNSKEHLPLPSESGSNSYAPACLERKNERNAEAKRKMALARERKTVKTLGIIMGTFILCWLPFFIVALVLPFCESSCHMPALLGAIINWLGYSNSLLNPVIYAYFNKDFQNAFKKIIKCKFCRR

[5] = Displacement of [3H]raclopride from Dopamine receptor […] of calf striatum; parameters: species or system Bos taurus
Summary of the method: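 Calf striatum; [3H]raclopride at about its KD; haloperidol for nonspecific binding. Competition assay reporting IC50 (50% inhibition of specific binding).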

[6] = target: T3, 5-hydroxytryptamine receptor 1A; experiment: Compound was evaluated for binding affinity on 5-hydroxytryptamine 1A receptor in rat hippocampus membranes,3H-8-OH-DPAT and buspirone for nonspecific binding; format: cell membranes
Summary of the method: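 Rat hippocampal membranes in competition binding against [³H]-8-OH-DPAT, with the radioligand at roughly its KD. […] IC50 was taken as the concentration inhibiting 50% of specific binding.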

[7] = target: D(2) dopamine receptor (Bos taurus, UniProt P20288); experiment: Displacement of [3H]SDZ-205-501 from Dopamine receptor D2 in calf caudate nucleus.
Summary of the method: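 Calf caudate nucleus; [3H]SDZ205-501 near its KD; butaclamol for nonspecific binding. Competition binding; IC50 for 50% inhibition of specific binding.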

[8] = target: T1, 5-hydroxytryptamine receptor 1B; experiment: Compound was evaluated for binding affinity on 5-HT1B receptors using rat cortex+striatum+ globus pallidus,[ 3H]-5-OH-tryptamine, and serotonin for NSB.; format: tissue-based; summary of the method: as §1
[9] = organism: Rattus norvegicus; experiment: Effect of enantiomeric compound on adenylate cyclase activity in rat hippocampus at 10e-7 M; format: functional
Summary of the method: (§2)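 Rat hippocampal membranes incubated 20 min at 30 °C with forskolin 10 μM, [α-32P]ATP 0.1 μM and test compound. Activity measured as conversion to [32P]cAMP (nM/mg protein/20 min), given as % of control. Mean ± standard error of three determinations in two experiments; Student's t-test versus 100%, p < 0.05.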

[10] = organism: Rattus norvegicus; experiment: Effect of compound on Forskolin-Activated Adenylate Cyclase in Rat Hippocampi at 10e-10 M conc; format: functional; summary of the method: as §2
[11] = organism: Rattus norvegicus; experiment: Effects of enantiomeric compound on adenylate cyclase activity in rat hippocampus at 1 micro M conc; format: functional; summary of the method: as §2
[12] = organism: Rattus norvegicus; experiment: Effect of compound on Forskolin-Activated Adenylate Cyclase in Rat Hippocampi at 10e-6 M conc; format: functional; summary of the method: as §2
[13] = organism: Rattus norvegicus; experiment: Effect of compound on Forskolin-Activated Adenylate Cyclase in Rat Hippocampi at 10e-7 M conc; format: functional; summary of the method: as §2
[14] = organism: Rattus norvegicus; experiment: Effect of compound on Forskolin-Activated Adenylate Cyclase in Rat Hippocampi at 10e-9 M conc; format: functional; summary of the method: as §2
[15] = organism: Rattus norvegicus; experiment: Effect of compound on Forskolin-Activated Adenylate Cyclase in Rat Hippocampi at 10e-8 M conc (p<0.05); format: functional; summary of the method: as §2
[16] = organism: Rattus norvegicus; experiment: Effect of compound on Forskolin-Activated Adenylate Cyclase in Rat Hippocampi at 0 M conc; format: functional; summary of the method: as §2
[17] = organism: Rattus norvegicus; experiment: Effects of enantiomeric compound on adenylate cyclase activity in rat hippocampus; format: functional; summary of the method: as §2
[18] = organism: Rattus norvegicus; experiment: Effects of enantiomeric compound on adenylate cyclase activity in rat hippocampus at 10e-8 M; format: functional; summary of the method: as §2
[19] = organism: Rattus norvegicus; experiment: Effects of enantiomeric compound on adenylate cyclase activity in rat hippocampus at 10e-6 M; format: functional; summary of the method: as §2
[20] = organism: Rattus norvegicus; experiment: Effects of enantiomeric compound on adenylate cyclase activity in rat hippocampus at 1 uM; format: functional; summary of the method: as §2
[21] = organism: Rattus norvegicus; experiment: Effects of enantiomeric compound on adenylate cyclase activity in rat hippocampus at 10e-7 M; format: functional; summary of the method: as §2
[22] = organism: Rattus norvegicus; experiment: Effects of enantiomeric compound on adenylate cyclase activity in rat hippocampus at 10e-5 M; format: functional; summary of the method: as §2

Sequence of D(2) dopamine receptor (P20288 whole entry): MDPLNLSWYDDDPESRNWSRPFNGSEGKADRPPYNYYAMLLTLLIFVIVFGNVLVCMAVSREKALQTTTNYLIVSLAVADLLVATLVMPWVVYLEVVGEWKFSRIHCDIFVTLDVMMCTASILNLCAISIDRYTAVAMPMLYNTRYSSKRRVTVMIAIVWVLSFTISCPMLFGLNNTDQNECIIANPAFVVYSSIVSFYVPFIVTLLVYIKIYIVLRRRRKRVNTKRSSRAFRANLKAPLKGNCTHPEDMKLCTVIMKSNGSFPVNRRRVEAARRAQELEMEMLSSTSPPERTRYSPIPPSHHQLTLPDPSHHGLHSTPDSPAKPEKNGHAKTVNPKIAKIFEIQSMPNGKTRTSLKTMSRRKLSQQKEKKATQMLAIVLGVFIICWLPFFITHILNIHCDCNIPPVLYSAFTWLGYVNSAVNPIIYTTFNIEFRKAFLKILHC
T1 sequence (P28564 whole entry): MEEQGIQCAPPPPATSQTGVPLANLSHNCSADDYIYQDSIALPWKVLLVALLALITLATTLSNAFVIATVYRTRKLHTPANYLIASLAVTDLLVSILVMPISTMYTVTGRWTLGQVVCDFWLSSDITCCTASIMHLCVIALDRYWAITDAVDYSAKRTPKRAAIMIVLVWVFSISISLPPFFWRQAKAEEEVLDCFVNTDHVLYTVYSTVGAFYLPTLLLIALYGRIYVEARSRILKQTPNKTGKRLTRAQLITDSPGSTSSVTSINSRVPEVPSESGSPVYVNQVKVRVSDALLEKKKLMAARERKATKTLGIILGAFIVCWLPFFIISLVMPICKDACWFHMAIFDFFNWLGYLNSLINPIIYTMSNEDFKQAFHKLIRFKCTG

Structure (SMILES)	IC50 [1]	IC50 [2]	IC50 [3]	IC50 [4]	IC50 [5]	IC50 [7]	also measured
COc1cccc2c1CC1(CCC(=O)N1)CO2 (stereo not drawn)	> 10 µM	> 100 µM	> 100 µM	4.37 µM	–	–	–
COc1cccc2c1CC1(CCCN1C(C)=O)CO2 (stereo not drawn)	246 µM	> 100 µM	> 100 µM	81.4 µM	–	–	–
CCCN1CCCC12COc1cccc(O)c1C2 (stereo not drawn)	> 100 µM	364 µM	7.93 µM	–	> 1000 µM	71.4 µM	IC50 [6]: 0.0385 µM
CCCN1CCCC12COc1ccccc1C2 (stereo not drawn)	> 1000 µM	233 µM	14.5 µM	1.3 µM	–	–	–
CCCN1CCCCC12COc1cccc(OC)c1C2 (stereo not drawn)	69.1 µM	41.4 µM	14.9 µM	0.42 µM	100 µM	14.7 µM	–
CCCN1C(=O)CCC12COc1cccc(OC)c1C2 (stereo not drawn)	> 100 µM	793 µM	> 100 µM	14.2 µM	–	–	–
COc1cccc2c1CC1(CCCN1)CO2 (stereo not drawn)	4.4 µM	71.4 µM	10.2 µM	0.298 µM	–	–	–
CCCN(CCC)C1COc2cccc(OC)c2C1 (stereo not drawn)	–	60 µM	–	–	–	–	–
CCCN1CCCC12COc1cccc(OC)c1C2 (stereo not drawn)	11 µM	112 µM	3.59 µM	0.0746 µM	120 µM	6.55 µM	–
COc1cccc2c1CC1(CCCN1CCCCN1C(=O)CC3(CCCC3)CC1=O)CO2 (racemic)	–	–	–	–	–	–	Effect [9]: 80%
CCCN(CCC)C1CCc2cccc(O)c2C1 (stereo not drawn) [8-OH-DPAT]	–	49 µM	–	–	–	–	–
O=C1CC2(CCCC2)CC(=O)N1CCCCN1CCN(c2ncccn2)CC1 [BUSPIRONE]	–	10 µM	–	–	270 µM	–	–
O=C1c2ccccc2S(=O)(=O)N1CCCCN1CCN(c2ncccn2)CC1 [IPSAPIRONE]	–	7.5 µM	–	–	–	–	–

Continued, in another order:

IC50 [1]	IC50 [2]	IC50 [3]	IC50 [4]	IC50 [5]	IC50 [7]	Structure (SMILES)	also measured
2.7 µM	67.3 µM	3.97 µM	0.101 µM	–	–	CCCN1CCCC12COc1cccc(OCCCCN3C(=O)CC4(CCCC4)CC3=O)c1C2 (stereo not drawn)	–
3.8 µM	5.95 µM	12.5 µM	0.178 µM	–	–	O=C1CC2(CCCC2)CC(=O)N1CCCCN1CCCC12COc1ccccc1C2 (stereo not drawn)	–
51.1 µM	21.1 µM	118 µM	0.068 µM	38 µM	4.22 µM	COc1cccc2c1CC1(CCCCN1CCCCNS(=O)(=O)c1ccc(C)cc1)CO2 (stereo not drawn)	–
–	8.39 µM	66.5 µM	0.0628 µM	38.3 µM	4.3 µM	COc1cccc2c1CC1(CCCCN1CCCCNC(=O)c1ccc(F)cc1)CO2 (stereo not drawn)	IC50 [8]: 11.2 µM
2.21 µM	2.91 µM	41.4 µM	0.00881 µM	23.4 µM	2.84 µM	COc1cccc2c1CC1(CCCCN1CCCCN1C(=O)CC3(CCCC3)CC1=O)CO2 (stereo not drawn)	–
1.3 µM	0.886 µM	12.1 µM	0.00672 µM	22.4 µM	1.31 µM	COc1cccc2c1CC1(CCCN1CCCCN1C(=O)CC3(CCCC3)CC1=O)CO2 (single isomer, unassigned; (+))	Effect [10]: 97%; Effect [11]: 79%; Effect [12]: 82%; Effect [13]: 84%; Effect [14]: 91%; Effect [15]: 88%; Effect [16]: 100%; Effect [17]: 98%
–	3 µM	–	–	–	0.02 µM	CCCN(CCCCN1C(=O)CC2(CCCC2)CC1=O)C1COc2cccc(OC)c2C1 (single isomer, unassigned; (+))	–
31.1 µM	13.9 µM	10.6 µM	–	23.3 µM	11.3 µM	COc1cccc2c1CC1(CCCN1CCCCN1C(=O)CC3(CCCC3)CC1=O)CO2 (single isomer, unassigned; (-))	Effect [18]: 98%; Effect [19]: 86%; Effect [20]: 101%; Effect [21]: 92%; Effect [17]: 101%; Effect [22]: 81%
–	5 µM	–	–	–	–	CCCN(CCCCN1C(=O)CC2(CCCC2)CC1=O)C1COc2cccc(OC)c2C1 (single isomer, unassigned; (-))	–
–	1 µM	–	–	–	–	CCCN(CCCCN1C(=O)CC2(CCCC2)CC1=O)C1COc2cccc(OC)c2C1 (stereo in doubt; 2)	–
3.8 µM	6.61 µM	30.7 µM	0.0106 µM	–	–	COc1cccc2c1CC1(CCCN1CCCCN1C(=O)CC3(CCCC3)CC1=O)CO2 (stereo in doubt; 11a)	–
